Assay results from ChEMBL document CHEMBL3046030, “Implementation of bio-fungicides and seed treatment in organic rice cv. KDML 105 farming” (2009).

Key:
Format in all cases: functional
[1] = tested on: Rhizoctonia solani; experiment: Antifungal activity against Rhizoctonia solani assessed as inhibition of spore germination at 0.5% after 24 hr by compound microscopy
How it was run: (§1)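 R. solani grown 3 days at 25±2°C in aqueous PDA, rinsed three times with distilled water, then held 2 days to induce spores. Suspension set to about 10^6 cfu/mL by hemacytometer and spread on a thin PDA layer on slides. Watch glass held extract/oil (0.10–1.00% v/v) or sterile water control. Moist sealed chamber, 24 h, 25±2°C; encysted spores counted at x100; % inhibition versus control.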

[2] = tested on: Aspergillus flavus; experiment: Antifungal activity against Aspergillus flavus assessed as inhibition of spore germination at 0.10% after 24 hr by compound microscopy
[3] = tested on: Curvularia; experiment: Antifungal activity against Curvularia sp. assessed as mycelial growth inhibition after 96 hr by agar overlay method
How it was run: (§2)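 Agar overlay method: plant extract or essential oil was mixed into PDA at 0.10, 0.25, 0.50 and 1.00% v/v. A 5 mm plug from a 7-day culture was placed upside down on each plate and incubated 96 h at 25±2°C. Colony diameter was compared with an untreated control as % inhibition = (C−T)/C×100, using four replicates averaged. IC50 was derived by regression of the concentration–response curve.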

[4] = tested on: Curvularia; experiment: Antifungal activity against Curvularia sp. assessed as inhibition of spore germination at 1% after 24 hr by compound microscopy
[5] = tested on: Aspergillus niger; experiment: Antifungal activity against Aspergillus niger assessed as inhibition of spore germination at 0.25% after 24 hr by compound microscopy
[6] = tested on: Curvularia; experiment: Antifungal activity against Curvularia sp. assessed as inhibition of spore germination at 0.25% after 24 hr by compound microscopy
[7] = tested on: Rhizoctonia solani; experiment: Antifungal activity against Rhizoctonia solani assessed as inhibition of spore germination at 0.10% after 24 hr by compound microscopy
How it was run: (§3)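 Spores were raised by growing the fungus 3 days at 25±2°C in aqueous PDA, rinsing the mycelium three times in distilled water, and holding it 2 more days. The suspension was adjusted to about 10^6 cfu/mL by hemacytometer and spread on slides carrying a thin PDA layer. An open watch glass held plant extract or essential oil (0.10–1.00% v/v), or sterile water as control. Slides were sealed in moist dishes for 24 h at 25±2°C. Encysted spores were counted at x100, and % inhibition was calculated against control.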

[8] = tested on: Aspergillus flavus; experiment: Antifungal activity against Aspergillus flavus assessed as inhibition of spore germination at 0.25% after 24 hr by compound microscopy
[9] = tested on: Rhizoctonia solani; experiment: Antifungal activity against Rhizoctonia solani assessed as inhibition of spore germination at 1% after 24 hr by compound microscopy; how it was run: as §1
[10] = tested on: Aspergillus niger; experiment: Antifungal activity against Aspergillus niger assessed as inhibition of spore germination at 0.10% after 24 hr by compound microscopy
[11] = tested on: Aspergillus flavus; experiment: Antifungal activity against Aspergillus flavus assessed as mycelial growth inhibition at 1% after 96 hr by agar overlay method; how it was run: as §2
[12] = tested on: Aspergillus niger; experiment: Antifungal activity against Aspergillus niger assessed as inhibition of spore germination at 1% after 24 hr by compound microscopy
[13] = tested on: Bipolaris oryzae; experiment: Antifungal activity against Bipolaris oryzae assessed as mycelial growth inhibition after 96 hr by agar overlay method; how it was run: as §2
[14] = tested on: Rhizoctonia solani; experiment: Antifungal activity against Rhizoctonia solani assessed as mycelial growth inhibition at 1% after 96 hr by agar overlay method
How it was run: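 PDA containing plant extract or essential oil (0.10–1.00% v/v) was used for the agar overlay. A 5 mm plug from a 7-day-old R. solani culture was placed upside down, then incubated 96 h at 25±2°C. Colony diameter was measured against a simultaneous untreated control, and inhibition was calculated as [(C−T)/C]×100. Four replicates were averaged.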

[15] = tested on: Curvularia; experiment: Antifungal activity against Curvularia sp. assessed as mycelial growth inhibition at 1% after 96 hr by agar overlay method; how it was run: as §2
[16] = tested on: Aspergillus niger; experiment: Antifungal activity against Aspergillus niger assessed as mycelial growth inhibition at 1% after 96 hr by agar overlay method; how it was run: as §2
[17] = tested on: Fusarium verticillioides; experiment: Antifungal activity against Fusarium verticillioides assessed as inhibition of spore germination at 0.10% after 24 hr by compound microscopy; how it was run: as §3
[18] = tested on: Nigrospora; experiment: Antifungal activity against Nigrospora sp. assessed as mycelial growth inhibition at 1% after 96 hr by agar overlay method; how it was run: as §2
[19] = tested on: Alternaria solani; experiment: Antifungal activity against Alternaria solani assessed as inhibition of spore germination at 1% after 24 hr by compound microscopy; how it was run: as §3
[20] = tested on: Fusarium verticillioides; experiment: Antifungal activity against Fusarium verticillioides assessed as inhibition of spore germination at 1% after 24 hr by compound microscopy; how it was run: as §3
[21] = tested on: Curvularia; experiment: Antifungal activity against Curvularia sp. assessed as inhibition of spore germination at 0.5% after 24 hr by compound microscopy
[22] = tested on: Bipolaris oryzae; experiment: Antifungal activity against Bipolaris oryzae assessed as mycelial growth inhibition at 1% after 96 hr by agar overlay method; how it was run: as §2
[23] = tested on: Alternaria solani; experiment: Antifungal activity against Alternaria solani assessed as mycelial growth inhibition at 1% after 96 hr by agar overlay method; how it was run: as §2
[24] = tested on: Alternaria solani; experiment: Antifungal activity against Alternaria solani assessed as inhibition of spore germination at 0.25% after 24 hr by compound microscopy; how it was run: as §3
[25] = tested on: Nigrospora; experiment: Antifungal activity against Nigrospora sp. assessed as mycelial growth inhibition after 96 hr by agar overlay method; how it was run: as §2
[26] = tested on: Aspergillus niger; experiment: Antifungal activity against Aspergillus niger assessed as inhibition of spore germination at 0.5% after 24 hr by compound microscopy
[27] = tested on: Aspergillus flavus; experiment: Antifungal activity against Aspergillus flavus assessed as mycelial growth inhibition after 96 hr by agar overlay method; how it was run: as §2
[28] = tested on: Rhizoctonia solani; experiment: Antifungal activity against Rhizoctonia solani assessed as mycelial growth inhibition after 96 hr by agar overlay method
How it was run: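 Agar overlay on PDA with extract or oil at 0.10, 0.25, 0.50 and 1.00% v/v. A 5 mm plug from a 7-day R. solani culture was incubated 96 h at 25±2°C, colony diameter was measured, and % inhibition versus untreated control was calculated in four replicates. IC50 was derived by regression of % inhibition against concentration.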

[29] = tested on: Fusarium verticillioides; experiment: Antifungal activity against Fusarium verticillioides assessed as mycelial growth inhibition after 96 hr by agar overlay method; how it was run: as §2
[30] = tested on: Fusarium verticillioides; experiment: Antifungal activity against Fusarium verticillioides assessed as inhibition of spore germination at 0.5% after 24 hr by compound microscopy; how it was run: as §3
[31] = tested on: Fusarium verticillioides; experiment: Antifungal activity against Fusarium verticillioides assessed as inhibition of spore germination at 0.25% after 24 hr by compound microscopy; how it was run: as §3
[32] = tested on: Aspergillus flavus; experiment: Antifungal activity against Aspergillus flavus assessed as inhibition of spore germination at 0.5% after 24 hr by compound microscopy
[33] = tested on: Alternaria solani; experiment: Antifungal activity against Alternaria solani assessed as mycelial growth inhibition after 96 hr by agar overlay method; how it was run: as §2
[34] = tested on: Aspergillus flavus; experiment: Antifungal activity against Aspergillus flavus assessed as inhibition of spore germination at 1% after 24 hr by compound microscopy
[35] = tested on: Fusarium verticillioides; experiment: Antifungal activity against Fusarium verticillioides assessed as mycelial growth inhibition at 1% after 96 hr by agar overlay method; how it was run: as §2
[36] = tested on: Rhizoctonia solani; experiment: Antifungal activity against Rhizoctonia solani assessed as inhibition of spore germination at 0.25% after 24 hr by compound microscopy; how it was run: as §1
[37] = tested on: Alternaria solani; experiment: Antifungal activity against Alternaria solani assessed as inhibition of spore germination at 0.10% after 24 hr by compound microscopy; how it was run: as §3
[38] = tested on: Curvularia; experiment: Antifungal activity against Curvularia sp. assessed as inhibition of spore germination at 0.10% after 24 hr by compound microscopy
[39] = tested on: Alternaria solani; experiment: Antifungal activity against Alternaria solani assessed as inhibition of spore germination at 0.5% after 24 hr by compound microscopy; how it was run: as §3
[40] = tested on: Aspergillus niger; experiment: Antifungal activity against Aspergillus niger assessed as mycelial growth inhibition after 96 hr by agar overlay method; how it was run: as §2

O=C1C2CC=CCC2C(=O)N1SC(Cl)(Cl)Cl (stereo not given) [CAPTAN]
growth inhibition (GI) [1]: 100%
growth inhibition (GI) [2]: 100%
growth inhibition (GI) [3]: 8.45%
growth inhibition (GI) [4]: 100%
growth inhibition (GI) [5]: 100%
growth inhibition (GI) [6]: 100%
growth inhibition (GI) [7]: 100%
growth inhibition (GI) [8]: 100%
growth inhibition (GI) [9]: 100%
growth inhibition (GI) [10]: 100%
growth inhibition (GI) [11]: 18.02%
growth inhibition (GI) [12]: 100%
growth inhibition (GI) [13]: 1.11%
growth inhibition (GI) [14]: 17.06%
growth inhibition (GI) [15]: 9.15%
growth inhibition (GI) [16]: 13.95%
growth inhibition (GI) [17]: 100%
growth inhibition (GI) [18]: 6.97%
growth inhibition (GI) [19]: 100%
growth inhibition (GI) [20]: 100%
growth inhibition (GI) [21]: 100%
growth inhibition (GI) [22]: 21.1%
growth inhibition (GI) [23]: 2.63%
growth inhibition (GI) [24]: 100%
growth inhibition (GI) [25]: 2.82%
growth inhibition (GI) [26]: 100%
growth inhibition (GI) [27]: 8.13%
growth inhibition (GI) [28]: 13.78%
growth inhibition (GI) [29]: 12.28%
growth inhibition (GI) [30]: 100%
growth inhibition (GI) [31]: 100%
growth inhibition (GI) [32]: 100%
growth inhibition (GI) [33]: 4.6%
growth inhibition (GI) [34]: 100%
growth inhibition (GI) [35]: 23.39%
growth inhibition (GI) [36]: 100%
growth inhibition (GI) [37]: 100%
growth inhibition (GI) [38]: 100%
growth inhibition (GI) [39]: 100%
growth inhibition (GI) [40]: 4.06%
